13 compounds from ChEMBL document CHEMBL1148706, “Probes for narcotic receptor mediated phenomena. 34. Synthesis and structure-activity relationships of a potent mu-agonist delta-antagonist and an exceedingly potent antinociceptive in the enantiomeric C9-substituted 5-(3-hydroxyphenyl)-N-phenylethylmorphan series” (J Med Chem, 2007) can be followed below.

Assay [1] concerns the target T1, Delta-type opioid receptor (Homo sapiens, UniProt P41143). Nature of the assay: Displacement of [125I]IOXY from human delta opioid receptor expressed in CHO cells. The format is cell-based. The method, boiled down:
(§1)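 Membranes of stably transfected human opioid receptor CHO cells (hMOR, hDOR or hKOR), about 30 µg protein per tube, in 50 mM Tris-HCl pH 7.4 with protease inhibitors. [125I]IOXY at a single concentration displaced by 10 drug concentrations, 2 h at 25 °C, triplicates filtered; nonspecific with 10 µM naloxone; IC50 from two-parameter logistic fit.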
For orientation: Loss of bound radioactivity is the signal in a displacement assay; it reports binding, not function.

The target of assay [2] is T2, Kappa-type opioid receptor (Homo sapiens, UniProt P41145). Nature of the assay: Displacement of [125I]IOXY from human kappa opioid receptor expressed in CHO cells. The format is cell-based. A digest of the protocol:
as §1

The target in assay [3] is T3, Mu-type opioid receptor (Homo sapiens, UniProt P35372). Nature of the assay: Displacement of [125I]IOXY from human mu opioid receptor expressed in CHO cells. The format is cell-based. A digest of the protocol: as §1
In assay [4] the target is T3, Mu-type opioid receptor. As to conditions: CHO.
For assay [5], the target named is T1, Delta-type opioid receptor. Nature of the assay: Antagonist activity at human delta opioid receptor expressed in CHO cells by [35S]GTP-gamma-S assay. The format is functional, cell-based. The method, boiled down:
(§2)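 [35S]GTP-γ-S binding on hDOR-CHO or hKOR-CHO membranes, 10 µM GDP, 50 pM radioligand, 3 h at 25 °C. Inhibition of stimulation by SNC80 (500 nM, δ) or (-)-U50,488 (500 nM, κ); ≥3 experiments of 10 points pooled, two-parameter logistic fit for IC50; Ke = IC50/(1+[D]/ED50(D)).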
(GTPγS is a poorly hydrolysed GTP analogue; its binding reports G protein activation.)

The target of assay [6] is T2, Kappa-type opioid receptor. Nature of the assay: Antagonist activity at human kappa opioid receptor expressed in CHO cells by [35S]GTP-gamma-S assay. The format is functional, cell-based. The method, boiled down:
as §2

In assay [7] the target is T3, Mu-type opioid receptor. To be noted: CHO. This is another data set of the same source.
The test system of assay [8] is Mus musculus. Nature of the assay: Antinociceptive activity in mouse assessed after 30 to 40 mins at 1 mg/kg by warm water tail flick test. The format is functional. A digest of the protocol: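 Mice, 55 °C water tail immersion after baseline (non-responders within 5 s excluded); s.c. dosing, tested 10–180 min post-injection, 10 s cutoff. % antinociception = 100×(test−control)/(10−control); A50 from linear regression at peak-effect time, ≥3 doses and 10 mice/dose.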
For orientation: Thermal pain tests record how soon the animal reacts.

The test system of assay [9] is Mus musculus. Nature of the assay: Increased locomotor activity in mouse up to 30 mg/kg. The format is functional, organism-based. Further details: dose 30 mg/kg. The method, boiled down: (§3)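 Signs observed in mice during in vivo antinociceptive testing after s.c. injection in 5% hydroxypropyl-β-cyclodextrin in water.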
The subject of assay [10] is Mus musculus. Nature of the assay: Antinociceptive activity in sc dosed mouse by tail flick assay. The format is functional.
The test system of assay [11] is Mus musculus. Nature of the assay: Induction of straub tail in mouse up to 30 mg/kg. The format is functional, organism-based. Further details: dose 30 mg/kg. A digest of the protocol: as §3
In assay [12] the test system is Mus musculus. Nature of the assay: Antinociceptive activity in sc dosed mouse by hot plate assay. The class given is functional.
Assay [13] relates to Mus musculus. Nature of the assay: Antinociceptive activity in sc dosed mouse by phenylquinone assay. The format is functional.
Assay [14] has as its target T1, Delta-type opioid receptor. Nature of the assay: Agonist activity at human delta opioid receptor expressed in CHO cells by [35S]GTP-gamma-S assay. The class given is functional, cell-based. A digest of the protocol:
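Membranes from stably transfected hDOR-CHO cells (DMEM, 10% FBS, G-418) in 50 mM Tris-HCl pH 7.4 with 100 mM NaCl, 10 mM MgCl2, 1 mM EDTA, 1 mM DTT, 10 µM GDP, 0.1% BSA; 50 pM [35S]GTP-γ-S, 3 h, 25 °C; filtration.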

Assay [15] deals with Mus musculus. Nature of the assay: Induction of convulsions in mouse at 1 mg/kg. The format is functional, organism-based. Details: dose 1 mg/kg. A digest of the protocol:
as §3

In assay [16] the test system is Mus musculus. Nature of the assay: Induction of straub tail in mouse at 1 mg/kg. The class given is functional, organism-based. Details: dose 1 mg/kg. A digest of the protocol:
as §3

In assay [17] the test system is Mus musculus. Nature of the assay: Increased locomotor activity in mouse at 1 mg/kg. Further details: dose 1 mg/kg. The class given is functional, organism-based. The method, boiled down: as §3
In assay [18] the test system is Mus musculus. Nature of the assay: Induction of ataxia in mouse at 1 mg/kg. Further details: dose 1 mg/kg. The format is functional, organism-based. The method, boiled down:
as §3

The target of assay [19] is T1, Delta-type opioid receptor. Nature of the assay: Agonist activity at human delta opioid receptor expressed in CHO cells by [35S]GTP-gamma-S assay relative to SNC80. The class given is functional, cell-based. A digest of the protocol:
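Membranes from CHO cells stably transfected with human δ-opioid receptor cDNA (grown in DMEM, 10% FBS, G-418), incubated 3 h at 25 °C with 50 pM [35S]GTP-γ-S, 10 µM GDP, 50 µg protein in 50 mM Tris-HCl pH 7.4, 100 mM NaCl, 10 mM MgCl2, 1 mM EDTA, 1 mM DTT, 0.1% BSA. Nonspecific binding: 40 µM GTP-γ-S. Filtration, scintillation counting. Emax is extrapolated maximum, 100% = 500 nM SNC80 stimulation.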

Molecules are shown by their SMILES. Calls of active or inactive are those of the source.

T2 sequence (P41145 whole entry): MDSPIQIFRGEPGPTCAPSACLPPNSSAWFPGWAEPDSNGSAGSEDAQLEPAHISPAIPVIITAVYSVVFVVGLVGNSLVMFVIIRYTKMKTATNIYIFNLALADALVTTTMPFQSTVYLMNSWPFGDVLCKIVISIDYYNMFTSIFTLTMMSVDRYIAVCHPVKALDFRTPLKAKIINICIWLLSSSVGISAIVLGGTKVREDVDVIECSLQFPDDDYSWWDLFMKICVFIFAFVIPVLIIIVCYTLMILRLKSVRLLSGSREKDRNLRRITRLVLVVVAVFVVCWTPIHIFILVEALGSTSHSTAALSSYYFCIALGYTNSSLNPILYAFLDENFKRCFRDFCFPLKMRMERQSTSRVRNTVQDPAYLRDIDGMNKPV
T1 sequence (P41143 whole entry): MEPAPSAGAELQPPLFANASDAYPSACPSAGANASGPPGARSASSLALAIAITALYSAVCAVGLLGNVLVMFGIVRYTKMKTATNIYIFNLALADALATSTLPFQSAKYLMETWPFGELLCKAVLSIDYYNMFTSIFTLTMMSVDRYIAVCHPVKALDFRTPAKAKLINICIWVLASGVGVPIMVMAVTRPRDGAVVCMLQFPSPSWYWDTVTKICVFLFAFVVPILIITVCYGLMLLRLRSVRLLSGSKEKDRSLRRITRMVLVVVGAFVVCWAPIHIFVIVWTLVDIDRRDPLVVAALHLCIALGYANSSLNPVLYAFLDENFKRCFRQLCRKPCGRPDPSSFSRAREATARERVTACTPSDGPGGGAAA
T3 sequence (P35372 whole entry): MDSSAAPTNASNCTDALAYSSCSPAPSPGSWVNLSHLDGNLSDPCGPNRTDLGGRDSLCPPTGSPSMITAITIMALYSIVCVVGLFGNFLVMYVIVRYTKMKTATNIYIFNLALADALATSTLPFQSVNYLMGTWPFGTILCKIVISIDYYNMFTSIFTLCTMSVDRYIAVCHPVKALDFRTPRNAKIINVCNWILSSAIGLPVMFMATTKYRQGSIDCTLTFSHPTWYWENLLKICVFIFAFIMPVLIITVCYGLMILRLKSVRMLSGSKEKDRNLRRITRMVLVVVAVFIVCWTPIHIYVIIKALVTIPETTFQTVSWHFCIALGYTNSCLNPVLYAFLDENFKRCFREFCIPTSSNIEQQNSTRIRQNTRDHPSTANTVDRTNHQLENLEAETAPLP

For orientation: Ki means a dissociation constant, usually derived from enzyme kinetics or from competition with a known ligand. Low values mean a stronger hold on the target, high ones a looser hold on the target. For the compound `O=C1[C@H]2CCC[C@]1(c1cccc(O)c1)CCN2CCc1ccccc1`, the Ki in [1] was 770 nM; in assay [2] it was 150 nM; on Mu-type opioid receptor [3], 33 nM.

With `O=C1[C@@H]2CCC[C@@]1(c1cccc(O)c1)CCN2CCc1ccccc1`, the Ki in [1] worked out at 4600 nM; in [2], 3830 nM; at Mu-type opioid receptor [3], 400 nM.

Regarding `C[C@H]1[C@H]2CCC[C@]1(c1cccc(O)c1)CCN2CCc1ccccc1`, the Ki in assay [1] is 90 nM; in assay [2], 4 nM; on Mu-type opioid receptor [3] it was 0.6 nM. Moreover, the Ke worked out at 4.4 nM on Mu-type opioid receptor [4], 31 nM in assay [5] and 6 nM in [6]. On Mu-type opioid receptor [7], the ED50 was determined as 8.7 nM.

In turn, `CN1CC[C@]23c4c5ccc(O)c4O[C@H]2[C@@H](O)C=C[C@H]3[C@H]1C5` [MORPHINE] returned an A50 with Mus musculus [8] of 5.95 mg/kg.

In the case of `C=C1[C@H]2CCC[C@@]1(c1cccc(O)c1)CCN2CCc1ccccc1`, the outcome with Mus musculus [9] and in the assay on Mus musculus [11] was inactive. For the same compound, the Ki in assay [1] is 15 nM; in [2], 0.65 nM; on Mu-type opioid receptor [3] it was 0.19 nM. For the same compound, the Ke on Mu-type opioid receptor [4] was determined as 2.2 nM; in assay [5] it was 12 nM; in assay [6], 2 nM. Also, in the assay with Mus musculus [8], the A50 was determined as 0.11 mg/kg. For the same compound, the ED50 with Mus musculus [10] worked out at 0.03 mg/kg; at Mu-type opioid receptor [7], 2.7 nM; in the assay on Mus musculus [12] it was 0.02 mg/kg; with Mus musculus [13] it was 0.02 mg/kg.

In turn, `C=CCN1C[C@H](C)N([C@H](c2ccc(C(=O)N(CC)CC)cc2)c2cccc(OC)c2)C[C@H]1C` registered an ED50 in assay [14] of 26 nM.

As to `Oc1cccc([C@]23CCC[C@H]([C@@H]2O)N(CCc2ccccc2)CC3)c1`, the figures for the Ki (in assay [1]; in assay [2]; on Mu-type opioid receptor [3]) were 1570 nM, 245 nM and 59 nM, respectively.

One may read the Emax as the greatest response seen or fitted, relative to the assay's reference. Regarding `Oc1cccc([C@]23CCC[C@H]([C@H]2O)N(CCc2ccccc2)CC3)c1`, the values for the Ki (in assay [1]; in [2]; at Mu-type opioid receptor [3]) were 13 nM, 184 nM and 0.19 nM, respectively. Further, the result in the assay with Mus musculus [15], in the assay on Mus musculus [16], in the assay with Mus musculus [17] and in the assay on Mus musculus [18] was Active. Moreover, the ED50 came to 0.004 mg/kg with Mus musculus [10]; 5 nM on Mu-type opioid receptor [7]; 341 nM in assay [14]; 0.002 mg/kg in the assay on Mus musculus [12]; 0.002 mg/kg with Mus musculus [13]. In addition, the Ke in assay [6] came out at 610 nM. The same compound registered a maximal effect (Emax) in [19] of 73%.

For the compound `C[C@H]1C2CCCC1(c1cccc(O)c1)CCN2CCc1ccccc1` (mixture of isomers), the values for the Ki (in [1]; in assay [2]; at Mu-type opioid receptor [3]) were 270 nM, 14.5 nM and 3.1 nM, respectively.

As for `C[C@@H]1[C@@H]2CCC[C@@]1(c1cccc(O)c1)CCN2CCc1ccccc1`, the Ki came out at 300 nM in assay [1], 15 nM in [2] and 8 nM on Mu-type opioid receptor [3].

In the case of `C=C1[C@@H]2CCC[C@]1(c1cccc(O)c1)CCN2CCc1ccccc1`, the Ki in assay [1] is 234 nM; in assay [2], 18 nM; on Mu-type opioid receptor [3], 7 nM.

`Oc1cccc([C@@]23CCC[C@@H]([C@@H]2O)N(CCc2ccccc2)CC3)c1`: the Ki in [1] amounted to 2740 nM; in assay [2], 235 nM; on Mu-type opioid receptor [3], 54 nM.

Take `Oc1cccc([C@@]23CCC[C@@H]([C@H]2O)N(CCc2ccccc2)CC3)c1`: the Ki in assay [1] was 720 nM; in assay [2], 690 nM; at Mu-type opioid receptor [3], 45 nM.
